Compound activity from PubChem BioAssay.
Shown are actives, neighbours in structure and some others; about 4.9% of the full set was active somewhere.
STAT3 activator: IL-6 driven STAT3 reporter potentiators, primary screen, U3A cells, luciferase, luminescence, MLSCN library | IL-6 STAT3-luciferase reporter; 100% = signal with IL-6 EC80 alone | activation (% of control), % at 5.6 µM | actives 0.91% (n = 190,000);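 active = activation above the screen-wide mean of compound activation plus 3 SD, cut at about 130% in these data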
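Assay system – human STAT1-deficient U3A cells with stable STAT3-luciferase reporter · Also added – IL-6 (33 ng/mL) · Schedule – compound 1 h, then IL-6 6 h at 37 °C · Technique – reporter luminescence signal · Evaluation – % activation versus median of IL-6-stimulated wells · Benchmarks – IL-6-only wells as 100% reference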
STAT3 inh-1: IL-6 driven STAT3 reporter inhibitors, primary screen, U3A cells, luciferase, luminescence, MLSCN library; IL-6 STAT3-luciferase reporter; host cell line lacks STAT1; inhibition, % at 5.5 µM; actives 0.89% (n = 190,000); AID 862, 2007;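 active = inhibition above the mean inhibition across all screened compounds plus 3 SD, cut at about 44% in these data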
NF-kB expr up: activators of NF-kB expression in neurons, primary screen, cell-based, HTS | human neuronal cells, NF-kB reporter expression; hits give high values | fold change at 12.5 µM | actives 1.6% (n = 190,000) | AID 1239, 2008; in the data active = fold change above about 3.3
STAT1 inh: STAT1 signaling inhibitors, primary screen, cell-based, HTS, luciferase reporter; NIH 3T3 STAT1-luciferase reporter, IFN-gamma, luminescence; inhibition, % at 5.5 µM; actives 0.35% (n = 200,000); AID 920, 2007;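 active = inhibition above a set limit, the mean inhibition across all tested compounds plus 3 SD, cut at about 34% in these data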
STAT1 activator: STAT1 signaling activators, primary screen, cell-based, HTS, luciferase reporter | NIH 3T3 STAT1-luciferase reporter, IFN-gamma, luminescence; 100% = IFN-gamma alone, no compound | activation (% of control), % at 5.5 µM | actives 2.6% (n = 200,000) | AID 932, 2007;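 active = activation above the screen-wide mean activation plus 3 SD, cut at about 130% in these data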
APP 5'UTR act: activators of APP 5'UTR luciferase reporter, primary screen, SH-SY5Y cells; SH-SY5Y APP 5'UTR luciferase reporter, luminescence; zero percent = DMSO vehicle wells; activation, % at 2 µM; actives 1% (n = 190,000); AID 1276, 2008;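 active = activation above a set limit, based on mean plus 3 SD of controls, cut at about 140% in these data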
STAT3 inh-2: STAT3 reporter inhibitors, retest of hits, confirmation, U3A cells, luciferase, luminescence; shares compounds with STAT3 inh-1; IL-6 STAT3 luciferase reporter; cell line lacks STAT1; inhibition, % at 5.7 µM; actives 45% (n = 1,200); AID 1265, 2008;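 active = inhibition above the hit cutoff computed for the primary STAT3 screen, cut at about 44% in these data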
NFkB inh STAT3ct: NF-kB reporter inhibitors in human cells, confirmation, counter-screen for STAT3 inhibitor project, cell-based, HEK293T, luciferase, TNF-alpha stimulus | AID 1308, 2008 | shares compounds with STAT3 inh-1 | inhibition, % at 5.7 µM | TNF-alpha induced | actives 36% (n = 1,200);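 active = inhibition above the mean of solvent-only control wells plus 3 SD, cutoff set per campaign, cut at about 13% in these data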
STAT1 inh STAT3c: STAT1 reporter inhibitors, IFN-gamma induced, confirmation, counter-screen for STAT3 inhibitor project, cell-based, NIH 3T3, luciferase luminescence; shares compounds with STAT3 inh-1; NIH 3T3 STAT1-luciferase reporter; inhibition, % at 5.7 µM; actives 27% (n = 1,200);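 active = inhibition above the mean plus 3 SD of solvent-only control wells, limit set per screening run, cut at about 16% in these data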
Hits are given with their value; 0 = inactive; - = no result shown.

SMILES	STAT3 activator	STAT3 inh-1	NF-kB expr up	STAT1 inh	STAT1 activator	APP 5'UTR act	STAT3 inh-2	NFkB inh STAT3ct	STAT1 inh STAT3c
CC(=O)n1nc(-c2ccccc2)nc1NCc1cccs1	0	0	0	0	0	0	-	-	-
CCc1ccc(-c2nc(-c3ccncc3)no2)cc1	0	57	3.4	0	0	168	0	0	0
COCCn1c(C)cc(C(=O)CSc2nnc3ccccn23)c1C	0	74.5	0	0	0	-	0	0	0
CCN(CC)c1ccc(Nc2nc(N3CCOCC3)c3ccccc3n2)cc1	0	49	0	0	0	0	0	0	0
Cc1cc(C)c(C)c(N=Nc2nc3ccccc3n2C)c1C	0	0	0	0	0	0	-	-	-
Cc1cc(C=C2C(=O)c3ccccc3C2=O)c(C)n1-c1ccccc1	0	75	0	0	0	0	0	0	0
Cc1ccc(N=c2c([N+](=O)[O-])nn(-c3ccc4c(c3)OCCO4)n2O)c(Cl)c1	0	49	0	0	0	0	0	0	0
CCN=c1scc(-c2ccc3c(c2)NC(=O)CO3)n1N=C1CCCC1	0	73	0	0	0	0	64	14	0
NC(=O)c1ccc(N=Nc2c(-c3ccccc3)[nH]n(-c3ccccc3)c2=O)cc1	0	0	0	0	0	0	-	-	-
O=C(O)COc1ccc(-c2nccc(-c3ccccn3)n2)cc1	0	46.8	0	0	0	0	0	15.2	0
CCCCc1ccc(NC(=O)c2cnccn2)cc1	0	62	5.8	0	0	174	0	0	0
O=C(Nc1ccc(S(=O)(=O)Nc2ccc(F)cc2)cc1)c1ccc(CN2CCOCC2)cc1	0	79.6	0	0	0	0	84.5	30.1	0
CCOC(=O)c1ccc(N=C2C(=S)N(c3ccc(C(=O)OCC)cc3)C(=N)N2/N=C/c2ccccc2)cc1	0	0	0	0	0	0	-	-	-
Clc1ccc(-c2nc(-c3ccccn3)no2)cc1Cl	0	71	0	0	0	0	0	14	0
CCOC(=O)c1ccc2nc(NC(=O)c3ccco3)sc2c1	0	54	4.6	0	0	277	0	0	0
O=C(c1cc(-c2ccc3c(c2)OCO3)on1)N1CCOCC1	0	52	0	0	0	0	0	0	0
CCOC(=O)c1ccc(Oc2nc(OC)cc(OC)n2)cc1	0	0	0	0	0	0	-	-	-
COc1ccc(S(=O)(=O)NN(C)C(=O)c2nn(-c3ccccc3)ccc2=O)cc1	0	0	0	0	0	0	-	-	-
COc1ccc(S(=O)(=O)N2CCOCC2)cc1NC(=O)CSc1nnc(C2CC2)n1N	0	0	0	0	0	0	-	-	-
CCCCNC(=O)COC(=O)c1cc(C)oc1C	0	0	0	0	0	0	-	-	-
CCOC(=O)Cc1csc(N/N=C/c2ccc(C(F)(F)F)cc2)n1	0	60.0	0	0	0	0	0	13.3	0
Cc1cc(N2CCOCC2)ccc1/C=C1\NC(=O)N(CC(=O)Nc2ccccc2C)C1=O	0	0	0	0	0	0	-	-	-
c1ccc(-n2nnc3c(N4CCOCC4)ncnc32)cc1	0	81	0	0	0	148	0	0	0
O=C(COC(=O)c1cncc(Br)c1)NC1CCCCCC1	0	0	0	0	0	0	-	-	-
